Data on six compounds can be found in publication PMC2819033 (Journal of medicinal chemistry, 2009).

A short description of data set [1]: n-octanol/water partition coefficient, shake flask method. It is filed as physicochemical. Particulars: values of the aqua complexes. The procedure, abridged: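 Partition was measured by the shake-flask method. For the octanol phase, UV/vis was read at each complex's absorption maximum against n-octanol standards from 1 to 100 μM. For the aqueous phase, ruthenium was measured by ICP-MS (101Ru and 102Ru) with external calibration from 1 to 30 ppb. These samples were prepared in 5% HNO3 with 1 ppb 185Re as internal standard.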

The subject of data set [2] is SW480 (colon carcinoma) cells. Put plainly: MTT assay, SW480 cells. It is filed as cell-based, Human. The settings on record: read-out: IC50 SW480, 96 h exposure. In short, it runs like this:
(§1)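 Cells were kept in MEM with 10% heat-inactivated FBS, 1 mM pyruvate, 4 mM L-glutamine and 1% NEAA at 37 °C, 5% CO2. Seeding by trypsinization was SW480 2.5 × 103 and A2780 5.0 × 10^3 cells/well, with 24 h preincubation and 96 h exposure to serial dilutions. MTT was added for 4 h, formazan dissolved in DMSO, and read at 550 nm (reference 690 nm). IC50 was interpolated from T/C curves using ≥3 experiments, ≥6 replicates each.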

For data set [3], the system named is A2780 (ovarian carcinoma) cells. Put plainly: MTT assay, A2780 cells. Format: cell-based, Human. Particulars: read-out: IC50 A2780, 96 h exposure. In short, it runs like this:
as §1
In general terms: Tetrazolium dyes change colour on reduction, which living cells bring about.

In data set [4] the test system is guanosine 5′-monophosphate (GMP). Put plainly: Nucleotide binding by 1H and 31P NMR, GMP. Particulars: ratio complex/nucleotide.
Data set [5] concerns adenosine 5′-monophosphate (AMP). Put plainly: Nucleotide binding by 1H and 31P NMR, AMP. Particulars: ratio complex/nucleotide.
Data set [6] concerns cytidine 5′-monophosphate (CMP). Put plainly: Nucleotide binding by 1H and 31P NMR, CMP.
The test system of data set [7] is thymidine 5′-monophosphate (TMP). Put plainly: Nucleotide binding by 1H and 31P NMR, TMP.
Data set [8] concerns uridine 5′-monophosphate (UMP). Put plainly: Nucleotide binding by 1H and 31P NMR, UMP.
For data set [9] the following is noted: mononuclear analogue; cited from earlier work.
Data set [10] concerns A2780 (ovarian carcinoma) cells. The settings on record: read-out: IC50 A2780; cited from earlier work.
Data set [11] concerns 5637 (bladder cancer) cells. Put plainly: Crystal violet assay, 5637. Format: cell-based, Human. Particulars: read-out: IC50 5637, 96 h. In short, it runs like this:
(§2)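 Crystal violet assay after 24 h preincubation. Adherent cells grown in RPMI with 10% heat-inactivated FBS and penicillin/streptomycin at 37 °C, 5% CO2; MCF-7 medium also had 1 mM sodium pyruvate and 1% nonessential amino acids. Seeding was 1.0 × 10^3 cells/well, or 250 cells/well for LCLC-103H. 20 mM DMF stocks were diluted 1000-fold in medium with 10% FCS for 96 h exposure. Bound dye was redissolved in 70% ethanol and read at 570 nm.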

The subject of data set [12] is 5637-oxo oxoplatin-resistant cells. Put plainly: Crystal violet assay, 5637-oxo. The settings on record: for Resistance factor 5637-oxo: 5637-oxo versus 5637; for IC50: read-out: IC50 5637-oxo, crystal violet, 96 h, oxoplatin-resistant line. Format: cell-based, Human. In short, it runs like this:
(§3)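 Resistant sublines were derived in-house by weekly exposure to rising oxoplatin concentrations over several months. Cells grew as adherent cultures in RPMI with 10% heat-inactivated FBS and penicillin/streptomycin at 37 °C, 5% CO2. After seeding at 1.0 × 10^3 cells/well and 24 h preincubation, cells had 96 h exposure to 20 mM DMF stocks diluted 1000-fold in medium. Crystal violet was redissolved in 70% ethanol and read at 570 nm.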

The subject of data set [13] is SISO (cervical cancer) cells. Put plainly: Crystal violet assay, SISO. It is filed as cell-based, Human. The settings on record: read-out: IC50 SISO, 96 h. In short, it runs like this: as §2
The subject of data set [14] is SISO-oxo oxoplatin-resistant cells. Put plainly: Crystal violet assay, SISO-oxo. It is filed as cell-based, Human. The settings on record: for Resistance factor SISO-oxo: SISO-oxo versus SISO; for IC50: read-out: IC50 SISO-oxo, crystal violet, 96 h, oxoplatin-resistant line. The procedure, abridged:
as §3

Data set [15] has as its system KYSE70 (esophagus cancer) cells. Put plainly: Crystal violet assay, KYSE70. It is filed as cell-based, Human. The settings on record: read-out: IC50 KYSE70, 96 h. The procedure, abridged:
as §2

In data set [16] the test system is KYSE70-oxo oxoplatin-resistant cells. Put plainly: Crystal violet assay, KYSE70-oxo. It is filed as cell-based, Human. Particulars: for Resistance factor KYSE70-oxo: KYSE70-oxo versus KYSE70; for IC50: read-out: IC50 KYSE70-oxo, crystal violet, 96 h, oxoplatin-resistant line. In short, it runs like this:
as §3

Data set [17] relates to LCLC-103H (lung cancer) cells. The settings on record: read-out: IC50 LCLC-103H; crystal violet; cited from earlier work.
The subject of data set [18] is A-427 (lung cancer) cells. The settings on record: read-out: IC50 A-427; crystal violet; cited from earlier work.
For data set [19], the system named is RT-4 (bladder cancer) cells. Particulars: read-out: IC50 RT-4; crystal violet; cited from earlier work.
For data set [20], the system named is DAN-G (pancreatic cancer) cells. Particulars: read-out: IC50 DAN-G; crystal violet; cited from earlier work.
In data set [21] the test system is LCLC-103H (lung cancer) cells. Put plainly: Crystal violet assay, LCLC-103H. The settings on record: read-out: IC50 LCLC-103H, 96 h. It is filed as cell-based, Human. The procedure, abridged:
as §2

Data set [22] deals with A-427 (lung cancer) cells. Put plainly: Crystal violet assay, A-427. Format: cell-based, Human. Particulars: read-out: IC50 A-427, 96 h. In short, it runs like this:
as §2

In data set [23] the test system is RT-4 (bladder cancer) cells. Put plainly: Crystal violet assay, RT-4. It is filed as cell-based, Human. Particulars: read-out: IC50 RT-4, 96 h. In short, it runs like this: as §2
Data set [24] has as its system MCF-7 (breast cancer) cells. Put plainly: Crystal violet assay, MCF-7. Format: cell-based, Human. Particulars: read-out: IC50 MCF-7, 96 h. In short, it runs like this:
as §2

For data set [25], the system named is DAN-G (pancreatic cancer) cells. Put plainly: Crystal violet assay, DAN-G. The settings on record: read-out: IC50 DAN-G, 96 h. Format: cell-based, Human. In short, it runs like this: as §2

SMILES strings stand for the structures. Read-outs that look alike come from different tables or passages of the source. A value given as a limit tells only on which side of the number the result lay.

In the case of `Cc1c([O-])c(=O)ccn1CCn1ccc(=O)c([O-])c1C.Cc1ccc(C(C)C)cc1.Cc1ccc(C(C)C)cc1.[Cl-].[Cl-].[Ru+2].[Ru+2]` [1c, 1,2-Bis{chlorido[3-(oxo-κO)-2-methyl-4(1H)-pyridinonato-κO4](η ^6-p-cymene)ruthenium(II)}ethane], in data set [1], the “log Poct/water ICP-MS” value is listed as −1.42. In data set [1], the “log Poct/water UV/vis” value is −1.42. Also, the IC50 – broadly, the concentration that inhibits the measured activity by half – in [2] was 76 ± 4 µM; in data set [3], 84 ± 3 µM.

Turning to `Cc1c([O-])c(=O)ccn1CCCCCCCCn1ccc(=O)c([O-])c1C.Cc1ccc(C(C)C)cc1.Cc1ccc(C(C)C)cc1.[Cl-].[Cl-].[Ru+2].[Ru+2]` [5c, 1,8-Bis{chlorido[3-(oxo-κO)-2-methyl-4(1H)-pyridinonato-κO4](η ^6-p-cymene)ruthenium}octane], the “log Poct/water ICP-MS” value in [1] is recorded as −1.28. For the same compound, in data set [1], the “log Poct/water UV/vis” value is listed as −1.23. In addition, the half-inhibitory concentration (IC50) in [2] was found to be 2.5 ± 0.2 µM; in [3], 5.7 ± 0.5 µM. The “formation of GMP adducts” value in data set [4] is “proceeded rapidly and quantitatively up to a ratio of 2:1”. Also, the “formation of AMP adducts” value in [5] was “proceeded rapidly and quantitatively up to a ratio of 2:1”. Also, in data set [6], the “reaction with CMP” value is “no reaction was observed”. Further, the “reaction with TMP” value in data set [7] is “no reaction was observed”. Besides, the “reaction with UMP” value in data set [8] is “no reaction was observed”.

Turning to `Cc1ccc(C(C)C)cc1.Cc1occc(=O)c1[O-].[Cl-].[Ru+2]` [[RuCl(cym)(mal)] 8, chlorido(maltolato-κO^2)(η^6-p-cymene)ruthenium(II)], the IC50 in [2] and in [10] was greater than 100 µM in each case. The pKa values in data set [9] was 9.23.

Turning to `N.N.[Cl][Pt][Cl]` [cisplatin], the IC50 in data set [11] turned out to be 0.37 ± 0.01 µM; in [12], 1.1 ± 0.4 µM; in data set [13] it was 0.28 ± 0.04 µM; in [14], 0.58 ± 0.08 µM; in data set [15], 0.72 ± 0.11 µM; in [16], 1.7 ± 0.4 µM. For the same compound, the half-maximal inhibitory concentration (IC50) was 0.9 ± 0.19 µM in data set [17], 1.96 ± 0.54 µM in [18], 1.61 ± 0.16 µM in data set [19] and 0.73 ± 0.34 µM in data set [20]. Moreover, in data set [12], the “Resistance factor 5637-oxo” value is 2.9. In addition, in data set [14], the “Resistance factor SISO-oxo” value is reported as 2.1. For the same compound, the “Resistance factor KYSE70-oxo” value in data set [16] is 2.4.

For `CCCn1ccc(=O)c([O-])c1C.Cc1ccc(C(C)C)cc1.[Cl-].[Ru+2]` [compound 7, chlorido[2-methyl-3-(oxo-κO)-1-propyl-4(1H)-pyridinonato-κO4](η^6-p-cymene)ruthenium(II)], the IC50 in data set [2] is 42 ± 1 µM; in [3], 88 ± 12 µM.

For `N.N.[Cl-].[Cl-].[OH-].[OH-].[Pt+4]` [oxoplatin], the 50% inhibitory concentration (IC50) in data set [21] amounted to 17.2 ± 5.1 µM; in [22], 13 ± 2.7 µM; in data set [23] it was 26 ± 8 µM; in [24] it was 5.5 ± 1.1 µM; in data set [25], 11.8 ± 3.2 µM; in data set [11], 3.1 ± 1.5 µM. The IC50 in [12] was determined as 10.6 ± 1.3 µM; in [13], 1.7 ± 0.4 µM; in data set [14], 5.2 ± 0.9 µM; in [15], 4.2 ± 2.8 µM; in data set [16], 8.8 ± 5.2 µM. In data set [12], the “Resistance factor 5637-oxo” value turned out to be 3.4. Besides, in data set [14], the “Resistance factor SISO-oxo” value is given as 3.1. Also, the “Resistance factor KYSE70-oxo” value in data set [16] was found to be 2.1.
